These results are taken from ChEMBL document CHEMBL3352814, “Design, synthesis and biological evaluation of biphenylamide derivatives as Hsp90 C-terminal inhibitors” (Eur J Med Chem, 2015).

Calls of active or inactive are those of the source. The rule behind the calls is not given here.

A short description of assay [1]: Antiproliferative activity against human SKBR3 cells after 72 hrs by MTS/PMS assay. Type of assay: functional, cell-based. To be noted: SK-BR-3, 72 h. A digest of the protocol: (§1)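 Cells kept in 1:1 Advanced DMEM/F12 with non-essential amino acids, 2 mM L-glutamine, penicillin/streptomycin and 10% FBS at 37 °C, 5% CO2. Seeded 2000 cells/well, attached overnight, then given compound at varying concentrations in DMSO (1% final) for 72 h. Viable cells read by MTS/PMS. Normalised to 1% DMSO wells as 100% proliferation. IC50 from separate experiments run in triplicate.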

Another assay has as its system MCF7. The assay is described as follows: Antiproliferative activity against human MCF7 cells after 72 hrs by MTS/PMS assay. Type of assay: functional, cell-based. To be noted: MCF7, 72 h. A digest of the protocol: as §1
For assay [2], the target named is T1, Heat shock protein HSP90 (Homo sapiens) (UniProt P07900+P08238). The assay is described as follows: Inhibition of HSP90 in human MCF7 cells assessed as induction of Her2 protein degradation at 0.5 to 5 times antiproliferative IC50 level after 24 hrs by Western blotting method. Type of assay: cell-based. Summed up:
(§2)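 MCF-7 cells, grown as for proliferation, treated 24 h with compound in DMSO (1% final). Geldanamycin 0.5 μM and DMSO served as controls. Lysis in cold RIPA with 1 mM PMSF, 2 mM orthovanadate and protease inhibitors, 1 h on ice, then cleared at 14000g, 10 min, 4 °C. BCA protein assay; 20 μg protein run reducing, blotted to nitrocellulose, probed with client antibodies, HRP chemiluminescence. High and low doses were 5-fold and 0.5-fold the antiproliferative value.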

In assay [3] the target is T1, Heat shock protein HSP90 (Homo sapiens). The assay is described as follows: Inhibition of HSP90 in human MCF7 cells assessed as induction of Raf protein degradation at 0.5 to 5 times antiproliferative IC50 level after 24 hrs by Western blotting method. Type of assay: cell-based. A digest of the protocol: as §2
(In general: A western blot detects proteins with antibodies after separation by electrophoresis.)

Assay [4] has the same target. The assay is described as follows: Inhibition of HSP90 in human MCF7 cells assessed as induction of Akt protein degradation at 0.5 to 5 times antiproliferative IC50 level after 24 hrs by Western blotting method. Type of assay: cell-based. Summed up:
as §2

For assay [5] the target is unchanged. The assay is described as follows: Inhibition of HSP90 in human MCF7 cells assessed as induction of Her2 protein degradation at 0.5 times antiproliferative IC50 level after 24 hrs by Western blotting method. Type of assay: cell-based. Summed up:
as §2

For assay [6] the target is unchanged. The assay is described as follows: Inhibition of HSP90 in human MCF7 cells assessed as induction of Raf protein degradation at 0.5 times antiproliferative IC50 level after 24 hrs by Western blotting method. Type of assay: cell-based. A digest of the protocol: as §2
The target is the same in assay [7]. Put plainly: Inhibition of HSP90 in human MCF7 cells assessed as induction of Akt protein degradation at 0.5 times antiproliferative IC50 level after 24 hrs by Western blotting method. Type of assay: cell-based. Summed up:
as §2

Assay [8] shares this target. Put plainly: Inhibition of HSP90 in human MCF7 cells assessed as induction of Her2 protein degradation at 0.1 to 5 uM after 24 hrs by Western blotting method. Type of assay: cell-based. Summed up:
as §2

For assay [9] the target is unchanged. The assay is described as follows: Inhibition of HSP90 in human MCF7 cells assessed as induction of Raf protein degradation at 0.1 to 5 uM after 24 hrs by Western blotting method. Type of assay: cell-based. Summed up: as §2
Assay [10] has the same target. Put plainly: Inhibition of HSP90 in human MCF7 cells assessed as induction of Akt protein degradation at 0.1 to 5 uM after 24 hrs by Western blotting method. Type of assay: cell-based. A digest of the protocol:
as §2

As a reminder, the IC50 is the midpoint of a concentration-inhibition curve. `COc1ccc(C(=O)Nc2ccc(-c3ccc(OC4CCN(C)CC4)cc3)cc2)cc1`: the IC50 in assay [1] was 490 nM; in the assay on MCF7 it was 650 nM. The inhibition entry in assay [2], in assay [3] and in [4] was “Active” in each case.
For `CN1CCC(Oc2ccc(-c3ccc(NC(=O)c4cccc(-c5ccccc5)c4)cc3)cc2)CC1`, the IC50 turned out to be 730 nM in assay [1] and 1150 nM in the assay with MCF7. Further, the inhibition result in [2], in [3] and in [4] was “Active” each time.
Consider `COc1cccc(-c2cc(C(=O)Nc3cccc(-c4cccc(OC5CCN(C)CC5)c4)c3)ccc2OC)c1`, for which the concentration for half-maximal inhibition (IC50) in assay [1] came to 1620 nM; in the assay on MCF7 it was 2000 nM. Moreover, the inhibition result in [5], in [6] and in assay [7] was “Active” in each case.
Consider `COc1ccc(C(=O)Nc2ccc(-c3ccc(OC4CCN(C)CC4)cc3)cc2)cc1-c1ccccc1`, for which the results for the concentration for half-maximal inhibition (IC50) (in [1]; with MCF7) were 510 nM and 840 nM, respectively. Further, the inhibition result in [5], in assay [6] and in [7] was “Active” in each case.
On to `CN1CCC(Oc2ccc(-c3ccc(NC(=O)c4ccc(Cl)cc4)cc3)cc2)CC1`, for which the results for the IC50 (in assay [1]; in the assay on MCF7) were 570 nM and 520 nM, respectively. Moreover, the inhibition result in assay [2], in assay [3] and in [4] was “inactive” each time.
On to `CN1CCC(Oc2ccc(-c3ccc(NC(=O)c4ccc(Br)cc4)cc3)cc2)CC1`, for which the half-maximal inhibitory concentration (IC50) (in [1]; in the assay on MCF7) was 520 nM in each case. Also, the inhibition entry in assay [2], in assay [3] and in assay [4] was “inactive” each time.
In the case of `COc1cccc(-c2cc(C(=O)Nc3ccc(-c4ccc(OC5CCN(C)CC5)cc4)cc3)ccc2OC)c1`, the IC50 in assay [1] is 470 nM; in the assay with MCF7, 710 nM. Moreover, the inhibition result in assay [5], in [6] and in [7] was “Active” in each case.
`CN1CCC(Oc2ccc(-c3ccc(NC(=O)c4ccc(I)cc4)cc3)cc2)CC1`: the IC50 in assay [1] came out at 310 nM; in the assay with MCF7, 580 nM. The inhibition entry in assay [2], in assay [3] and in [4] was “inactive” each time.
`CC(C)=CCc1cc(C(=O)Nc2cccc(-c3cccc(OC4CCN(C)CC4)c3)c2)ccc1O`: the IC50 in [1] is 2790 nM; with MCF7 it was 1170 nM. In addition, the inhibition result in [5], in assay [6] and in assay [7] was “Active” throughout.
For `COc1ccc(C(=O)Nc2ccc(-c3ccc(OC4CCN(C)CC4)cc3)cc2)cc1-c1ccc(OC(C)=O)cc1`, the IC50 amounted to 140 nM in assay [1] and 640 nM in the assay with MCF7. Besides, the inhibition entry in assay [5], in assay [6] and in assay [7] was “Active” in each case. Moreover, the inhibition result in [8], in assay [9] and in [10] was “Dose-dependent effect” in each case.
In the case of `CN1CCC(Oc2ccc(-c3ccc(NC(=O)c4cccc5ccccc45)cc3)cc2)CC1`, the results for the 50% inhibitory concentration (IC50) (in assay [1]; with MCF7) were 350 nM and 490 nM, respectively. Besides, the inhibition result in assay [2], in assay [3] and in [4] was “Active” throughout.
With `COc1ccc(C(=O)Nc2ccc(-c3ccc(OC4CCN(C)CC4)cc3)cc2)cc1-c1cccc(Cl)c1`, the half-inhibitory concentration (IC50) in assay [1] amounted to 330 nM; in the assay with MCF7 it was 320 nM. The inhibition entry in assay [5], in [6] and in [7] was “Active” throughout.
In the case of `CN1CCC(Oc2ccc(-c3ccc(NC(=O)c4ccc5ccccc5c4)cc3)cc2)CC1`, the results for the half-inhibitory concentration (IC50) (in assay [1]; with MCF7) were 220 nM and 580 nM, respectively. Further, the inhibition result in [2], in [3] and in assay [4] was “Active” each time.
For `CC(C)=CCc1cc(C(=O)Nc2ccc(-c3ccc(OC4CCN(C)CC4)cc3)cc2)ccc1O`, the IC50 is 2270 nM in assay [1] and 1850 nM in the assay on MCF7. The inhibition entry in assay [5], in [6] and in [7] was “Active” each time.
In the case of `CN1CCC(Oc2ccc(-c3ccc(NC(=O)c4cc5ccccc5s4)cc3)cc2)CC1`, the half-inhibitory concentration (IC50) amounted to 1320 nM in [1] and 2010 nM with MCF7.
For the molecule `CN1CCC(Oc2ccc(-c3ccc(NC(=O)c4cc5ccccc5[nH]4)cc3)cc2)CC1`, the IC50 in assay [1] was determined as 640 nM; in the assay with MCF7, 580 nM. The inhibition result in assay [2], in assay [3] and in assay [4] was “Active” each time.
